# This is one part of a sample in which hits are shown more often than they occur.
# Fibroblast inh: blocks proliferation of human lung fibroblasts. 85,000 tested, 1.1% active. AID 719. LL 47 human lung fibroblast viability, ATP luminescence; hits give low values. viability, % at 10 µM;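 active = viability at or below 50% in the single dose screen; inactive = viability above 50%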;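 also: compound exposure lasted 72 h before the ATP readout; 100% = median luminescence of untreated cell-only wells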
#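 Assay system: human lung fibroblast line LL 47, low passage. Input: 1,150 fibroblasts seeded per well. Times: overnight cell rest, 72 h compound treatment at 37 °C. Evaluation: % viability of median cell-only signal. Technique: luminescent ATP detection, CellTiter-Glo. Control set: cell-only wells, no compound.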
# HUVEC inhibit: inhibitors of human endothelial cell proliferation; HUVEC proliferation, CellTiter-Glo luminescence, 72 h; hits give low values; viability, % at 10 µM (by protocol); 86,000 tested, 1.1% active; AID 648;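 active = viability at or below 30%; inactive = viability above 30%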;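 also: 100% = median luminescence of DMSO-only cell control wells on each plate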
# bCat KO growth: beta-catenin-lacking colon tumor cell growth suppression; HCT116 beta-catenin knockout viability, CellTiter-Glo, 60 h; hits give low values; viability, % at 10 µM; 140,000 tested, 1.5% active;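 active = viability at or under a set limit, the compound median less 4 SD, cut at about 6% in these data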;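 also: 0% = Hyamine 1622 control at 20 µM and 100% = untreated cell control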
# H69AR inhibit: growth inhibitors of human H69AR lung tumor cells. H69AR lung tumor viability, ATP luminescence, 72 h; hits give low values. viability, % at 10 µM. 85,000 tested, 6% active;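 active = viability at or below 40%; inactive = viability above 40%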;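 also: multidrug resistant small cell line overexpressing MRP-1 efflux transporter; 100% = mean luminescence of untreated control wells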
# HCT116 PTEN-null: suppresses growth of cells with PTEN deletion; HCT116 PTEN-null viability, CellTiter-Glo, 60 h; hits give low values; viability, % at 10 µM; 140,000 tested, 1.2% active; AID 827;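 active = viability at or below a set limit, 4 SD under the median of all tested compounds, cut at about 3.7% in these data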;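 also: PTEN knockout HCT116 line with beta catenin targeted HCT116 as companion control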
# Active calls of the source: *; · = no result given.
SMILES,Fibroblast inh,HUVEC inhibit,bCat KO growth,H69AR inhibit,HCT116 PTEN-null
O=C1Nc2ccccc2/C1=C/C(=O)c1cccs1,33.9*,68.0,2.0*,0.7*,1.6*
N=C1C(c2nc3ccccc3s2)=C(O)CN1Cc1ccccc1,52.4,46.3,31.0,17.1*,30.9
Cc1ccccc1C(=O)NNC(=O)CSc1nnc(C)n1-c1ccccc1,·,·,98.7,·,100.9
O=C(NC(=S)NCCCN1CCOCC1)c1ccc([N+](=O)[O-])cc1,·,·,93.9,·,92.6
CCOc1ccccc1C(=O)Nc1cc(Cl)ccc1O,99.1,49.6,57.5,29.9*,65.8
O=C(N/N=C/c1cccc(OC(=O)c2ccco2)c1)c1ccc(F)cc1,·,·,103.4,·,96.1
Cc1cc(C)nc(N2CCN(c3nnnn3-c3ccccc3)CC2)n1,95.3,93.8,102.7,89.7,103.3
CCOC(=O)c1[nH]c2ccc(F)cc2c1NC(=O)CN1CCN(C/C=C/c2ccccc2)CC1,14.2*,2.6*,56.0,3.6*,47.8
O=C(Nc1cccc2cccnc12)c1ccc(Br)o1,89.8,71.0,82.7,37.2*,87.2
Cc1cc(N(CC(=O)NC(C)C)S(C)(=O)=O)ccc1Br,·,·,92.9,·,93.7
CC(=O)C1=C(c2ccccc2)OC(N)=C(C#N)C1c1ccccc1C (configuration not stated),·,·,76.8,·,73.9
Cc1ccccc1NC(=O)CSc1ccsc1[N+](=O)[O-],·,·,82.5,·,96.7
COc1ccc(-c2csc3ncnc(NCCN4CCOCC4)c23)cc1,64.4,46.9,56.6,21.0*,38.6
O=C1c2ccccc2C(=O)N1CC(O)CNc1ccc(Br)cc1 (configuration not stated),·,·,101.4,·,105.3
Cc1ccc2nc(NC(=O)CSc3nncc(=O)n3N)sc2c1,·,·,84.6,·,67.2
COC(=O)[C@@H](NC(=O)Nc1cccc(OC)c1)C(C)C,99.5,98.7,102.5,102.6,101.0
COc1cccc(-c2ccc(C#N)c(OC(=O)c3c(Cl)cccc3Cl)n2)c1,85.3,60.9,32.2,43.9,23.9
C/C(=N/NC(=O)CNC(=O)c1ccccn1)c1ccccc1,·,·,106.9,·,97.1
CC(C)(C)C1CCC2(CC1)C(C#N)=C(SCC(=O)NC1CCCCC1)NC(=O)C2C#N (configuration not stated),82.0,44.1,71.7,9.6*,61.2
CCOC(=O)c1nnn(CC(=O)N2N=C(c3ccc(Cl)cc3)CC2c2ccccc2)c1C(=O)OCC (configuration not stated),67.8,74.8,67.2,19.0*,72.1
CCOC(=O)c1ccc(N=c2sc(C(=O)OC)cc(=O)n2-c2ccc(C(=O)OCC)cc2)cc1,·,·,3.3*,·,3.9
O=C(/C=C/c1ccc(Br)cc1)c1ccc(NC2=NCCCS2)cc1,·,·,3.2*,·,2.4*
CCOC(=O)c1cc(-c2ccncc2)nc2c1c(C)nn2C,57.1,45.5,43.5,33.1*,47.5
COCCn1c(=NC(=O)c2ccc(S(=O)(=O)N3CCc4ccccc4C3)cc2)sc2cc(S(N)(=O)=O)ccc21,·,·,68.6,·,80.4
Cc1cccc2sc(NNC(=O)c3ccc(S(=O)(=O)N4CCCC(C)C4)cc3)nc12 (configuration not stated),·,·,1.9*,·,3.9
SMILES,Fibroblast inh,HUVEC inhibit,bCat KO growth,H69AR inhibit,HCT116 PTEN-null
COc1ccccc1-c1cc(C(F)(F)F)nc(S(=O)(=O)CCCC(=O)N2CCOCC2)n1,3.2*,44.6,1.3*,0.3*,1.1*
CC(=O)c1c(C)oc2ccc(N(C(C)=O)S(=O)(=O)c3ccc(Cl)c([N+](=O)[O-])c3)cc12,·,·,31.6,·,43.4
O=C(OCn1ncc(Br)c(Br)c1=O)c1ccc(F)cc1,1.9*,2.3*,0.8*,1.8*,0.6*
CC1Cc2cc(-c3csc(NC(=O)Cc4cccs4)n3)ccc2N1S(C)(=O)=O (configuration not stated),79.2,67.5,5.6*,74.7,6.5
Cc1ccc(C(=O)Oc2cc(C)n(C)c(=O)c2)cc1,·,·,87.2,·,98.6
CCc1cccc(C)c1NC(=O)CSc1nnc(CCCOc2ccc(Cl)cc2Cl)n1C,·,·,71.4,·,62.0
CC(C)(C)C1CCc2c(sc(NC(=O)CSc3ncn[nH]3)c2C#N)C1 (configuration not stated),66.6,41.5,17.6,45.0,16.8
CS(=O)(=O)N1CCc2cc(-c3csc(NC(=O)Cc4ccccc4)n3)ccc21,101.0,83.5,14.3,79.0,13.1
CCc1cccc(NC(=O)CSC2=NS(=O)(=O)c3ccccc32)c1,49.6*,49.6,83.0,3.5*,86.8
Cc1ccc(N=Cc2nc(-c3ccco3)oc2O)cc1,99.3,89.6,56.7,84.7,71.0
CCCn1c(=S)[nH]c2cc(OC)c(OC)cc2c1=O,93.2,89.5,82.4,35.4*,90.7
CCN1CCN(C(=S)NC(C)c2ccccc2)CC1 (configuration not stated),·,·,97.2,·,91.7
Cc1[nH]c2ccccc2c1CN1CCc2ccccc2C1,62.9,79.5,2.2*,35.3*,2.7*
CC1CC(C)CN(CCOc2ccc(Br)cc2)C1 (configuration not stated),·,·,83.2,·,90.5
N#Cc1nc(-c2ccc(OCc3ccccc3)cc2)oc1N1CCC(C(N)=O)CC1,79.7,28.6*,92.4,37.0*,102.1
O=C(c1ccco1)c1cn[nH]c1-c1ccc(Cl)cc1O,90.7,102.2,103.2,97.4,99.9
O=C(NCCSCc1ccccc1)c1ccc(C2SCC(=O)N2Cc2ccccc2)cc1 (configuration not stated),101.0,85.9,63.5,62.7,66.5
CCOc1ccc(C(=O)NC(=S)Nc2ncccc2C)cc1[N+](=O)[O-],·,·,2.8*,·,3.3*
O=C(NCc1ccco1)C(c1ccccc1)N(C(=O)Cc1cccs1)c1ccccc1F (configuration not stated),100.5,84.9,83.6,89.8,69.7
OC(CNCCc1ccc(C(F)(F)F)cc1)COc1cccc2ccccc12 (configuration not stated),·,·,1.7*,·,1.7*
CC(=O)Nc1cccc(NC(=O)Cc2nc(-c3ccccc3)sc2-c2ccc(C)cc2)c1,·,·,9.8,·,1.4*
CCOC(=O)c1cc(-c2ccccc2)nc2c1c(C)nn2-c1ccccn1,65.9,77.0,53.9,44.8,38.2
Cc1nccn1-c1cc(C(C)C)c(C#N)c2nc3ccccc3n12,100.2,92.7,·,83.9,·
Cc1ccc(N2CCN(C(=O)c3ccccc3)CC2)c(C)c1,104.9,115.9,66.3,101.4,78.2
O=C(Cc1cccs1)N1CCCC(c2nc3c(nnn3Cc3ccccc3Cl)c(=O)[nH]2)C1 (configuration not stated),109.2,86.2,95.8,82.2,85.4
Cc1cccc(C)c1NC(=O)c1cc(S(=O)(=O)N2CCOCC2)ccc1F,110.3,97.5,110.3,85.0,95.4
CCOc1ccc2nc(NCCNC(=O)Nc3ccccc3)c(C#N)cc2c1,102.4,72.9,94.7,28.1*,88.2
COc1cc([N+](=O)[O-])cc(CN2CCCCC2)c1O,·,·,104.8,·,91.1
CCC(C)(C)n1nnnc1CN1CCC(c2nc3ccc(C)cc3[nH]2)CC1,84.2,62.9,19.8,12.1*,37.8
